Laboratory results published in ChEMBL document CHEMBL1125330, “N-substituted pyrazino[2,3-c][1,2,6]thiadiazine 2,2-dioxides. A new class of diuretics” (J Med Chem, 1992).

Assays:
[1] = test system: Rattus norvegicus; experiment: Urinary sodium 3h after the compound was administered 125 mg/kg po in rat; type: ADME, organism-based, Urine; parameters: dose 125 mg/kg, route oral; settings: in vivo
Procedure, shortened: (§1)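 Onset and duration study in fasted, water-loaded male Sprague-Dawley rats housed two per metabolic cage, six pairs per group. Single oral dose given, then water 2.5 mL/100 g po. Urine volume and sodium (flame photometry) measured over 0-1, 1-2, 2-3, 3-4 and 4-6 h intervals. Mean values compared with vehicle by Student t-test.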

[2] = test system: Rattus norvegicus; experiment: Mean Chlorine excretion in rats when compound administered at 80 mg/kg po and vehicle dosed at 315.88 umol/kg; type: ADME, organism-based; parameters: dose 80 mg/kg, route oral; settings: in vivo
Procedure, shortened: (§2)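 Male Sprague-Dawley rats (HC/CFY, 175-200 g), no food or water for 18 h before and during the test. Single gavage dose (2.5-160 mg/kg; vehicle 1% carboxymethyl cellulose/0.1% Tween 80, 0.5 mL/100 g bw), then distilled water 2.5 mL/100 g bw po. Individual metabolic cages, 6 h urine. K+ by flame photometry, Cl- colorimetric, as mequiv/6 h/kg bw; unpaired Student t-test vs control.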

[3] = test system: Rattus norvegicus; experiment: Mean urinary output in rats when compound administered at 2.5 mg/kg po and vehicle dosed at 9.87 umol/kg; type: ADME, organism-based, Urine; parameters: dose 2.5 mg/kg, route oral; settings: in vivo
Procedure, shortened: (§3)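 Water-loaded male Sprague-Dawley rats (HC/CFY, 175-200 g) fasted and without water for 18 h. Oral gavage of 2.5-160 mg/kg in 1% CMC with 0.1% Tween 80, then distilled water 2.5 mL/100 g po. Urine collected 6 h in metabolic cages, mean output in mL/6 h/kg bw. Unpaired Student t-test against vehicle; dose-response by linear regression.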

[4] = test system: Rattus norvegicus; experiment: Mean Chlorine excretion in rats when compound administered at 40 mg/kg po and vehicle dosed at 157.94 umol/kg; type: ADME, organism-based; parameters: dose 40 mg/kg, route oral; settings: in vivo; procedure, shortened: as §2
[5] = test system: Rattus norvegicus; experiment: Dose required to produce an excretion of 2 mequiv of Na+/kg bw/6h vs control groups; type: functional
Procedure, shortened: (§4)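 Male Sprague-Dawley rats (HC/CFY, 175-200 g), fasted and water-deprived 18 h before and during the test. Compound dosed by gavage in 1% carboxymethyl cellulose/0.1% Tween 80, then water load 2.5 mL/100 g bw po. Urine collected 6 h in metabolic cages; Na+ by flame photometry. Effective doses vs vehicle controls derived by linear regression of dose-response data.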

[6] = test system: Rattus norvegicus; experiment: Mean urinary output in rats when compound administered at 20 mg/kg po and vehicle dosed at 78.97 umol/kg; type: ADME, organism-based, Urine; parameters: dose 20 mg/kg, route oral; settings: in vivo; procedure, shortened: as §3
[7] = species: Rattus norvegicus; experiment: Dose required to produce increase in 50 % in urine production vs control groups; type: functional; procedure, shortened: as §4
[8] = test system: Rattus norvegicus; experiment: Mean sodium excretion in rats when compound administered at 40 mg/kg po and vehicle dosed at 157.94 umol/kg; type: ADME, organism-based; parameters: dose 40 mg/kg, route oral; settings: in vivo
Procedure, shortened: (§5)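 Male Sprague-Dawley rats (HC/CFY, 175-200 g) fasted and water-deprived 18 h before and during the test. Dosed by gavage at 2.5-160 mg/kg in 1% carboxymethyl cellulose/0.1% Tween 80, 0.5 mL/100 g bw. Immediately hydrated with water (2.5 mL/100 g bw, po). Urine collected 6 h in metabolic cages; Na+ and K+ by flame photometry; mean mequiv/6 h/kg bw; nonpaired Student t-test.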

[9] = test system: Rattus norvegicus; experiment: Mean Chlorine excretion in rats when compound administered at 5 mg/kg po and vehicle dosed at 19.74 umol/kg; type: ADME, organism-based; parameters: dose 5 mg/kg, route oral; settings: in vivo; procedure, shortened: as §2
[10] = test system: Rattus norvegicus; experiment: Mean potassium excretion in rats when compound administered at 80 mg/kg po and vehicle dosed at 315.88 umol/kg; type: ADME, organism-based; parameters: dose 80 mg/kg, route oral; settings: in vivo; procedure, shortened: as §5
[11] = test system: Rattus norvegicus; experiment: Mean potassium excretion in rats when compound administered at 160 mg/kg po and vehicle dosed at 631.76 umol/kg; type: ADME, organism-based; parameters: dose 160 mg/kg, route oral; settings: in vivo; procedure, shortened: as §2
[12] = test system: Rattus norvegicus; experiment: Mean urinary output in rats when compound administered at 160 mg/kg po and vehicle dosed at 631.76 umol/kg; type: ADME, organism-based, Urine; parameters: dose 160 mg/kg, route oral; settings: in vivo; procedure, shortened: as §3
[13] = test system: Rattus norvegicus; experiment: Mean Chlorine excretion in rats when compound administered at 160 mg/kg po and vehicle dosed at 631.76 umol/kg; type: ADME, organism-based; parameters: dose 160 mg/kg, route oral; settings: in vivo; procedure, shortened: as §2
[14] = test system: Rattus norvegicus; experiment: Mean potassium excretion in rats when compound administered at 5 mg/kg po and vehicle dosed at 19.74 umol/kg; type: ADME, organism-based; parameters: dose 5 mg/kg, route oral; settings: in vivo; procedure, shortened: as §5
[15] = test system: Rattus norvegicus; experiment: Mean sodium excretion in rats when compound administered at 2.5 mg/kg po and vehicle dosed at 9.87 umol/kg; type: ADME, organism-based; parameters: dose 2.5 mg/kg, route oral; settings: in vivo; procedure, shortened: as §5
[16] = test system: Rattus norvegicus; experiment: Urinary sodium 4 hr after the compound was administered 125 mg/kg po in rat; type: ADME, organism-based, Urine; parameters: dose 125 mg/kg, route oral; settings: in vivo; procedure, shortened: as §1
[17] = test system: Rattus norvegicus; experiment: Post dosing time interval of maximum activity; type: functional
Procedure, shortened: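 Interval of peak activity taken from timed urine collections (0-1, 1-2, 2-3, 3-4, 4-6 h) after a single oral dose in water-loaded fasted rats, […]. Urine volume and Na+ excretion followed over time.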

[18] = test system: Rattus norvegicus; experiment: Urinary sodium 2 hr after the compound was administered 125 mg/kg po in rat; type: ADME, organism-based, Urine; parameters: dose 125 mg/kg, route oral; settings: in vivo; procedure, shortened: as §1
[19] = test system: Rattus norvegicus; experiment: Mean Chlorine excretion in rats when compound administered at 0 mg/kg po and vehicle dosed at 0 umol/kg; type: ADME, organism-based; parameters: dose 0 mg/kg, route oral; settings: in vivo
[20] = Acute toxicity in mice when given po; type: organism-based; settings: mouse, in vivo, read-out: DL50 (the source's name)
Procedure, shortened: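 Male Swiss mice (SPF, HC/CFLP strain, 20–25 g), oral dosing; mortality followed over 15 days; LD50 derived by the Litchfield and Wilcoxon method.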

[21] = test system: Rattus norvegicus; experiment: Mean urinary output in rats when compound administered at 40 mg/kg po and vehicle dosed at 157.94 umol/kg; type: ADME, organism-based, Urine; parameters: dose 40 mg/kg, route oral; settings: in vivo; procedure, shortened: as §3
[22] = test system: Rattus norvegicus; experiment: Mean urinary output in rats when compound administered at 0 mg/kg po and vehicle dosed at 0 umol/kg; type: ADME, organism-based, Urine; parameters: dose 0 mg/kg, route oral; settings: in vivo; procedure, shortened: as §3
[23] = test system: Rattus norvegicus; experiment: Mean sodium excretion in rats when compound administered at 10 mg/kg po and vehicle dosed at 39.48 umol/kg; type: ADME, organism-based; parameters: dose 10 mg/kg, route oral; settings: in vivo; procedure, shortened: as §5

In the case of `Nc1nc(N)c2nc(-c3ccccc3)c(N)nc2n1`, the “Urinary Na+” value [1] is reported as 0.19 m equiv, the Cl- [2] is reported as 2.8 m equiv 6hr-1 kg-1 (body weight)-1 and the V [3] is reported as 31.39 ml 6hr-1 (kg of body weight)-1. The Cl- [4] was 2.83 m equiv 6hr-1 kg-1 (body weight)-1, the ED2 [5] was 3.8 mg/kg and the V [6] was 32.87 ml 6hr-1 (kg of body weight)-1. For the same compound, the ED50 [7] was 34.5 mg/kg, the Na [8] was 2.88 m equiv 6hr-1 kg-1 (body weight)-1 and the Cl- [9] was 1.55 m equiv 6hr-1 kg-1 (body weight)-1. The K [10] was 0.14 m equiv 6hr-1 kg-1 (body weight)-1, the K [11] was 0.21 m equiv 6hr-1 kg-1 (body weight)-1 and the V [12] was 52 ml 6hr-1 (kg of body weight)-1. For the same compound, the Cl- [13] was 3.05 m equiv 6hr-1 kg-1 (body weight)-1, the K [14] was 0.19 m equiv 6hr-1 kg-1 (body weight)-1 and the Na [15] was 1.69 m equiv 6hr-1 kg-1 (body weight)-1. The “Urinary Na+” value [16] was 0.15 m equiv, the Time [17] was 6 h and the “Urinary Na+” value [18] was 0.16 m equiv. For the same compound, the Cl- [19] was 0.88 m equiv 6hr-1 kg-1 (body weight)-1, the LD50 [20] was 344 mg/kg and the V [21] was 38.1 ml 6hr-1 (kg of body weight)-1. The V [22] was 24.94 ml 6hr-1 (kg of body weight)-1 and the Na [23] was 2.61 m equiv 6hr-1 kg-1 (body weight)-1.
